Assay results from ChEMBL document CHEMBL1641377, “Discovery of novel, potent, selective, and orally active human glucagon receptor antagonists containing a pyrazole core” (Bioorg Med Chem Lett, 2011).
Calls of active or inactive are those of the source. The calls are words filed in the database; no cut-off is given here.

Experiments:
Mus musculus [1] = experiment: Antihyperglycemic activity in streptozotocin-induced diabetes mouse model assessed as decrease in blood glucose AUC level at 10 mg/kg, po after 4 weeks; type: functional; settings: 672 h
Procedure, shortened: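 Diabetic model: hGCGR transgenic mice on high-fat diet for eight weeks, streptozotocin-treated during the last four weeks; single oral dose, blood glucose AUC over 2–6 h measured.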

[2] = Plasma concentration in dog at 1 to 10 mg/kg, iv after 30 mins; type: ADME, organism-based, Canis lupus familiaris; parameters: dose 1-10 mg/kg, route intravenous
[3] = Plasma concentration in rhesus monkey at 1 mg/kg, po after 4 hrs; type: ADME, organism-based, Macaca mulatta; parameters: dose 1 mg/kg, route oral
Procedure, shortened: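 Overnight-fasted rhesus monkeys received the oral dose 4 h before the glucagon challenge (15 µg/kg im, time zero). Plasma drug level was sampled at the time of the challenge (t = 0, n = 4). Plasma glucose was then followed every 10 min and expressed as the change from time zero.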

[4] = Volume of distribution at steady state in dog at 0.5 mg/kg, iv and 2 mg/kg, po; type: ADME, organism-based, Canis lupus familiaris; settings: in vivo, read-out: Vdss
Canis familiaris = experiment: Cardiotoxicity in dog assessed as effect on cardiovascular parameters at 1 to 10 mg/kg, iv after 30 mins; type: toxicity, organism-based, Canis lupus familiaris, Heart; parameters: dose 1-10 mg/kg, route intravenous; settings: in vivo, 0.5 h
Glucagon receptor = Glucagon receptor (Homo sapiens, UniProt P47871); experiment: Antagonist activity at human GCGR expressed in CHO cells assessed as inhibition of glucagon-induced cAMP accumulation; type: functional, cell-based
Procedure, shortened: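 Inhibition of glucagon-induced cAMP accumulation in CHO cells transfected with human GCGR; IC50 derived, n given where replicated.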

[5] = Volume of distribution at steady state in rat at 1 mg/kg, iv and 2 mg/kg, po; type: ADME, organism-based; settings: in vivo, read-out: Vdss
Mus musculus [6] = experiment: In vivo occupancy of human GCGR transfected in mouse at 10 mg/kg after 1 hr; type: functional
Procedure, shortened: (§1)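 In vivo receptor occupancy measured in hGCGR transgenic mice after oral dosing, at 1 h post-dose (30 and 10 mpk) and in a separate experiment at 1, 3 and 8 h after 10 mpk.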

Oryctolagus cuniculus = organism: Oryctolagus cuniculus; experiment: Binding affinity to DLZ-sensitive rabbit calcium channel up to 10 uM
Rhesus monkey = experiment: Antidiabetic activity in rhesus monkey assessed as inhibition of glucagon-induced blood glucose excursion at 1 to 10 mg/kg, po administered 4 hrs before glucagon challenge measured after 4 hrs; type: functional, organism-based; settings: Macaca mulatta
Procedure, shortened: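 Overnight-fasted rhesus monkeys dosed with vehicle or compound 4 h before challenge; glucagon 15 µg/kg im at time zero, plasma glucose monitored every 10 min and expressed as change from time zero per group.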

Mus musculus [7] = experiment: Dose normalized AUC in mouse at 2 mg/kg, po; type: ADME, organism-based; parameters: dose 2 mg/kg, route oral; settings: in vivo
[8] = Cmax in rhesus monkey at 2 mg/kg, po; type: ADME, organism-based, Macaca mulatta; parameters: dose 2 mg/kg, route oral; settings: in vivo
Homo sapiens = organism: Homo sapiens; experiment: Binding affinity to human sodium channel up to 10 uM
[9] = Bioavailability in dog at 0.5 mg/kg, iv and 2 mg/kg, po; type: ADME, organism-based, Canis lupus familiaris; settings: in vivo
Cytochrome P450 2D6 = Cytochrome P450 2D6 (Homo sapiens, UniProt P10635); experiment: Inhibition of CYP2D6; type: ADME
[10] = Antagonist activity at rhesus monkey GCGR assessed as inhibition of glucagon-induced cAMP accumulation; type: functional, Macaca mulatta
[11] = Plasma clearance in dog at 0.5 mg/kg, iv and 2 mg/kg, po; type: ADME, organism-based, Canis lupus familiaris
[12] = Half life in dog at 0.5 mg/kg, iv and 2 mg/kg, po; type: ADME, organism-based, Canis lupus familiaris; settings: in vivo
[13] = Drug level in blood of transgenic mouse expressing human GCGR at 30 mg/kg, po after 45 mins; type: ADME, organism-based; parameters: dose 30 mg/kg, route oral; settings: read-out: Drug uptake
Procedure, shortened: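 Blood drug concentration sampled in hGCGR transgenic mice during the oral glucagon-challenge pharmacodynamic assay at 45 and 120 min post dose, 10 and 30 mpk groups, n = 3 per group.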

Mus musculus [14] = experiment: In vivo occupancy of human GCGR transfected in mouse at 10 mg/kg after 3 hrs; type: functional; procedure, shortened: as §1
[15] = target: T1, Nuclear receptor subfamily 1 group I member 2 (Homo sapiens, UniProt O75469); experiment: Activity at human PXR
T1 sequence (O75469 whole entry): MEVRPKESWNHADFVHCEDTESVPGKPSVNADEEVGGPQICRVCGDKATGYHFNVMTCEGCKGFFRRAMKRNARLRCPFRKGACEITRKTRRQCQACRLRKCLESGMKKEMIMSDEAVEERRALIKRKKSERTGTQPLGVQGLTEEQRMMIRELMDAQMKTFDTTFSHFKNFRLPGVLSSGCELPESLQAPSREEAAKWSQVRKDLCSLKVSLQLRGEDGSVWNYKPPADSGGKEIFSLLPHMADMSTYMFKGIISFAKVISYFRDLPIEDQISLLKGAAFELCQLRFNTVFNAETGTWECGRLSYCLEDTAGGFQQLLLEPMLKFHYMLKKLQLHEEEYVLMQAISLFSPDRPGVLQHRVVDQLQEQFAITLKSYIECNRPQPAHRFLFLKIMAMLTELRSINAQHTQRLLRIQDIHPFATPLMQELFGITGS

[16] = Cmax in rat at 2 mg/kg, po; type: ADME, organism-based; parameters: dose 2 mg/kg, route oral; settings: in vivo
[17] = target: Pituitary adenylate cyclase-activating polypeptide type I receptor (Homo sapiens, UniProt P41586); experiment: Antagonist activity at human PACAPR1 expressed in CHO cells assessed as inhibition of glucagon-induced cAMP accumulation; type: functional, cell-based
Cytochrome P450 2C8 = target: T2, Cytochrome P450 2C8 (Homo sapiens, UniProt P10632); experiment: Inhibition of CYP2C8; type: ADME
T2 sequence (P10632 whole entry): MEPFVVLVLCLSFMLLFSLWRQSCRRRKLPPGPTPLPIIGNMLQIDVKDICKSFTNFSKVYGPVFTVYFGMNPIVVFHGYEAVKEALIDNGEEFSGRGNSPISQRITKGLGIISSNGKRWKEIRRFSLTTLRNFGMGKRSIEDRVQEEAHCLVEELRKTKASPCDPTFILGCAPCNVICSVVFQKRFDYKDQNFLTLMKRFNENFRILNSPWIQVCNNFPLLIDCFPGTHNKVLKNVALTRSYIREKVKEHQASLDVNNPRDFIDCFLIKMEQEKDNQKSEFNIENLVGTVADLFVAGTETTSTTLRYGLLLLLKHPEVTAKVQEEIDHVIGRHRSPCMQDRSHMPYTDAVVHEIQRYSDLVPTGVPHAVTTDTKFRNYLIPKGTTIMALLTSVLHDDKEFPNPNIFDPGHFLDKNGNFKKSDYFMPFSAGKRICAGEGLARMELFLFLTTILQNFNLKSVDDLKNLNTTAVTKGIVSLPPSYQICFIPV

[18] = Cmax in mouse at 2 mg/kg, po; type: ADME, organism-based; parameters: dose 2 mg/kg, route oral; settings: in vivo
[19] = Plasma clearance in rat at 1 mg/kg, iv and 2 mg/kg, po; type: ADME, organism-based

Pituitary adenylate cyclase-activating polypeptide type I receptor, sequence (P41586 whole entry): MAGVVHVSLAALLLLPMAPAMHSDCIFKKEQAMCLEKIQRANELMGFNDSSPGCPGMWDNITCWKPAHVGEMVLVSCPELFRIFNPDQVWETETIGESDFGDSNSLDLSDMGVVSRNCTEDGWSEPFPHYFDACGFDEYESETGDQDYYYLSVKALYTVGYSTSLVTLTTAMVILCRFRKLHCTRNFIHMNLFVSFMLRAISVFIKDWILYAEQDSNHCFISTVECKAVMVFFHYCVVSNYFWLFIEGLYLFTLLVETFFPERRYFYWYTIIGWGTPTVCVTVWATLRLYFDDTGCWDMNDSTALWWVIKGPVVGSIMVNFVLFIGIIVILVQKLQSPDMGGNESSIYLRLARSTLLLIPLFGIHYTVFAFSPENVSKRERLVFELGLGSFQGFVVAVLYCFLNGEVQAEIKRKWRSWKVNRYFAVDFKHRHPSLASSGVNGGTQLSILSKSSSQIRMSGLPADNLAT
Cytochrome P450 2D6, sequence (P10635 whole entry): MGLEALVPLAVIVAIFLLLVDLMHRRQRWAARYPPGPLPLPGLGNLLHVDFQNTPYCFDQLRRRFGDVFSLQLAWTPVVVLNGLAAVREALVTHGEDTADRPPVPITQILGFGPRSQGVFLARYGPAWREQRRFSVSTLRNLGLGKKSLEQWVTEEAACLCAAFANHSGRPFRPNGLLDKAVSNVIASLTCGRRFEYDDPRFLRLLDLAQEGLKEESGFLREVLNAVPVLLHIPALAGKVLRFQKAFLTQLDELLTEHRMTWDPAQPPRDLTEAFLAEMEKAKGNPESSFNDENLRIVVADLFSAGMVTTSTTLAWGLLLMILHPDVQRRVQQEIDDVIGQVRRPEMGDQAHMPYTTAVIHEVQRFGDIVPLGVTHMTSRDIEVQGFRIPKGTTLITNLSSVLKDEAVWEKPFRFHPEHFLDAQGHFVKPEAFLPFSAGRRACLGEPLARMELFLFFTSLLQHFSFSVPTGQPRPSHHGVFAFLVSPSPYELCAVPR
Glucagon receptor, sequence (P47871 whole entry): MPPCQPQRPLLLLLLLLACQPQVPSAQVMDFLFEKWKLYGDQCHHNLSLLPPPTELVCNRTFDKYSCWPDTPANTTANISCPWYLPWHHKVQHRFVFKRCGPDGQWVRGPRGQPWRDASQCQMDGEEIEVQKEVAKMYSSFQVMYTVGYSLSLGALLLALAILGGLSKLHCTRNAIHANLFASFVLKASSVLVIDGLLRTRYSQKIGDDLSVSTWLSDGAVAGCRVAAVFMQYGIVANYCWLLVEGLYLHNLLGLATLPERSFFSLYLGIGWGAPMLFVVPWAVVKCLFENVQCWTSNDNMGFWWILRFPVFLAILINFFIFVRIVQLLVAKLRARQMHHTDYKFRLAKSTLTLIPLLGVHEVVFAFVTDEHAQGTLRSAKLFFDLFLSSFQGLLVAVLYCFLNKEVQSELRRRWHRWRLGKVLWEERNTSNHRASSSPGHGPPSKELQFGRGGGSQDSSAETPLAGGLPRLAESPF

`O=C(O)CCNC(=O)c1ccc(Cn2nc(-c3cc(Cl)cc(Cl)c3)cc2-c2ccc(OC(F)(F)F)cc2)cc1` showed an inhibition in vivo at 10 mg/kg (Mus musculus [1]) of 27%, a concentration at 0.5 h [2] of 96000 nM and a concentration at 4 h [3] of 600 nM. The Vd [4] was 0.14 L/kg, the Activity (Canis familiaris) was “Non-toxic” and the IC50 (Glucagon receptor) was 0.11 µM. For the same compound, the Vd [5] was 0.75 L/kg, the Activity (Mus musculus [6]) was 64% and the Activity (Oryctolagus cuniculus) was “inactive”. The inhibition (Rhesus monkey) was “Active”, the AUC (Mus musculus [7]) was 0.73 µM·kg·h/mg and the Cmax [8] was 4200 nM. For the same compound, the Activity (Homo sapiens) was “inactive”, the bioavailability [9] was 46% and the IC50 (Cytochrome P450 2D6) was greater than 100 µM. For the same compound, the IC50 [10] was 0.14 µM, the clearance [11] was 0.49 mL/min/kg and the half-life [12] was 3.6 h. It also gave a concentration at 0.75 h [13] of 10300 nM, an Activity (Mus musculus [14]) of 60% and an EC50 [15] greater than 25 µM. For the same compound, the Cmax [16] was 1600 nM, the IC50 [17] was greater than 7 µM and the IC50 (Cytochrome P450 2C8) was 19 µM. It also gave a Cmax [18] of 230 nM and a clearance [19] of 1.6 mL/min/kg.
